Results published in ChEMBL document CHEMBL1124365, “3-Quaternary ammonium 1-carba-1-dethiacephems” (J Med Chem, 1989).
Values after ≈ are worked out from the molar mass of the structure shown.

Experiments:
[1] = test system: Morganella morganii; assay: Minimal inhibitory activity against the Proteus morganii (PR15); format: functional
In short: (§1)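 Agar dilution: compounds diluted in 0.1 M phosphate buffer pH 7.0, incorporated into Mueller-Hinton agar with 1% Bacto-Supplement C at 50 °C. Overnight cultures diluted to ~1×10^4 cells/µL, 1 µL spotted onto plates; incubated overnight at 35 °C in ambient air. MIC = lowest concentration preventing visible growth.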

[2] = test system: Escherichia coli; assay: Minimal inhibitory activity against the Escherichia coli (EC14); format: functional; in short: as §1
[3] = Half-life was evaluated for pharmacokinetic data in rats; format: ADME, organism-based; settings: rat, in vivo
In short: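 Male Sprague-Dawley rats, single 20 mg/kg intravenous dose in saline via indwelling jugular vein cannula; serial blood sampling from the same cannula over 4 h. Plasma levels measured by agar well diffusion bioassay with E. coli ATCC 4157 (detection limit ≤0.80 µg/mL). Half-life calculated as 0.693/β, β being the terminal slope of the plasma concentration–time curve.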

[4] = test system: Klebsiella; assay: Minimal inhibitory activity against the Klebsiella (X26); format: functional; in short: as §1
[5] = test system: Staphylococcus epidermidis; assay: Minimal inhibitory activity against the Staphylococcus epidermidis (222); format: functional; in short: as §1
[6] = test system: Escherichia coli; assay: Minimal inhibitory activity against the E. coli(TEM beta lactamase containing); format: functional; in short: as §1
[7] = test system: Streptococcus pneumoniae; assay: Minimal inhibitory activity against the Streptococcus pneumoniae (PARK); format: functional; in short: as §1
[8] = species on record: Rattus norvegicus; assay: Urinary recovery was evaluated for pharmacokinetic data in rats; format: organism-based; settings: Urine
In short: (§2)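 Male Sprague-Dawley rats given 20 mg/kg IV in saline via indwelling jugular vein cannula; serial blood sampling through cannula, plasma and urine collected over 4 h. Drug levels by agar well diffusion bioassay with E. coli ATCC 4157 (detection limit ≤0.80 μg/mL). Half-life = 0.693/β from terminal plasma slope; urinary recovery as percent of administered dose.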

[9] = test system: Haemophilus influenzae; assay: Minimal inhibitory activity against the Haemophilus influenzae (C.L); format: functional; in short: as §1
[10] = test system: Salmonella; assay: Minimal inhibitory activity against the Salmonella (X514); format: functional; in short: as §1
[11] = test system: Streptococcus pyogenes; assay: Minimal inhibitory activity against the Streptococcus pyogenes (C203); format: functional; in short: as §1
[12] = test system: Klebsiella; assay: Minimal inhibitory activity against the Klebsiella(KAE beta lactamase containing); format: functional; in short: as §1
[13] = test system: Enterobacter cloacae; assay: Minimal inhibitory activity against the Enterobacter cloacae (265A beta lactamase containing); format: functional; in short: as §1
[14] = test system: Pseudomonas aeruginosa; assay: Minimal inhibitory activity against the Pseudomonas aeruginosa (X528); format: functional; in short: as §1
[15] = test system: Staphylococcus aureus; assay: Minimal inhibitory activity against the Staphylococcus aureus (X1.1); format: functional; in short: as §1
[16] = test system: Enterobacter cloacae; assay: Truncation of the zone of inhibition was graded for Enterobacter cloacae EB17 on a 30 ug disk of test compound; format: functional
In short: (§3)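 Cefoxitin disk approximation: Mueller-Hinton agar swab-inoculated with ~1×10^8 cells/mL of inducible Enterobacter strains; 30 µg test-compound disks plus 30 µg cefoxitin disks placed ~15 mm from their edge. Overnight at 35 °C in ambient air; truncation of inhibition zone on cefoxitin-proximal side graded as a measure of induced β-lactamase effect.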

[17] = test system: Enterobacter cloacae; assay: Truncation of the zone of inhibition was graded for Enterobacter cloacae EB5 on a 30 ug disk of test compound; format: functional; in short: as §3
[18] = test system: Enterobacter cloacae; assay: Truncation of the zone of inhibition was graded for Enterobacter cloacae EB57 on a 30 ug disk of test compound; format: functional; in short: as §3
[19] = test system: Providencia rettgeri; assay: Minimal inhibitory activity against the Proteus rettgeri (C24); format: functional; in short: as §1
[20] = Half-life was evaluated for pharmacokinetic data in rats.; format: ADME, organism-based; settings: rat, in vivo; in short: as §2
[21] = test system: Enterobacter cloacae; assay: Minimal inhibitory activity against the Enterobacter cloacae (EB5); format: functional; in short: as §1

Row | Compound | MIC [1] | MIC [2] | MIC [4] | MIC [5] | MIC [6] | MIC [7] | Recovery [8] | MIC [9] | MIC [10] | MIC [11] | MIC [12] | MIC [13] | MIC [14] | MIC [15] | Zone diameter [16] | Zone diameter [17] | Zone diameter [18] | MIC [19] | MIC [21] | further results
1 | CC(C)(O/N=C(\C(=O)N[C@@H]1C(=O)N2C(C(=O)[O-])=C(C[n+]3ccccc3)CS[C@H]12)c1csc(N)n1)C(=O)O [CEFTAZIDIME] | 0.5 µg/mL (≈ 0.915 µM) | 0.06 µg/mL (≈ 0.11 µM) | 0.06 µg/mL (≈ 0.11 µM) | 16 µg/mL (≈ 29.3 µM) | 0.125 µg/mL (≈ 0.229 µM) | 0.06 µg/mL (≈ 0.11 µM) | 100% | 0.06 µg/mL (≈ 0.11 µM) | 0.125 µg/mL (≈ 0.229 µM) | 0.06 µg/mL (≈ 0.11 µM) | 0.5 µg/mL (≈ 0.915 µM) | 32 µg/mL (≈ 58.5 µM) | 2 µg/mL (≈ 3.66 µM) | 8 µg/mL (≈ 14.6 µM) | – | – | – | – | – | half-life [3]: 22.9 min
2 | CO/N=C(\C(=O)N[C@@H]1C(=O)N2C(C(=O)[O-])=C(C[n+]3ccccc3)CC[C@H]12)c1csc(N)n1 | – | – | – | – | – | – | 87.9% | – | – | – | – | – | – | – | 35 mm | 26 mm | 26 mm | – | – | half-life [3]: 22.9 min
3 | CO/N=C(\C(=O)N[C@@H]1C(=O)N2C(C(=O)[O-])=C([n+]3ccccc3)CC[C@H]12)c1csc(N)n1 | 0.25 µg/mL (≈ 0.565 µM) | 0.06 µg/mL (≈ 0.136 µM) | 0.03 µg/mL (≈ 0.0678 µM) | 8 µg/mL (≈ 18.1 µM) | 0.06 µg/mL (≈ 0.136 µM) | 0.03 µg/mL (≈ 0.0678 µM) | 82.6% | 0.5 µg/mL (≈ 1.13 µM) | 0.03 µg/mL (≈ 0.0678 µM) | 0.03 µg/mL (≈ 0.0678 µM) | 8 µg/mL (≈ 18.1 µM) | 2 µg/mL (≈ 4.52 µM) | 128 µg/mL (≈ 289 µM) | 4 µg/mL (≈ 9.04 µM) | 30 mm | 30 mm | 31 mm | 0.5 µg/mL (≈ 1.13 µM) | 0.125 µg/mL (≈ 0.283 µM) | half-life [20]: 21.2 min
4 | CO/N=C(\C(=O)N[C@@H]1C(=O)N2C(C(=O)[O-])=C([n+]3cc(C)ccc3C)CC[C@H]12)c1csc(N)n1 | 0.25 µg/mL (≈ 0.531 µM) | 0.125 µg/mL (≈ 0.266 µM) | 0.125 µg/mL (≈ 0.266 µM) | 8 µg/mL (≈ 17 µM) | 0.125 µg/mL (≈ 0.266 µM) | 0.06 µg/mL (≈ 0.128 µM) | – | 0.5 µg/mL (≈ 1.06 µM) | 0.125 µg/mL (≈ 0.266 µM) | 0.03 µg/mL (≈ 0.0638 µM) | 2 µg/mL (≈ 4.25 µM) | 1 µg/mL (≈ 2.13 µM) | 128 µg/mL (≈ 272 µM) | 4 µg/mL (≈ 8.5 µM) | – | – | – | 0.25 µg/mL (≈ 0.531 µM) | 0.25 µg/mL (≈ 0.531 µM) | –
5 | CO/N=C(\C(=O)N[C@@H]1C(=O)N2C(C(=O)[O-])=C([n+]3cccc4c3CCC4)CC[C@H]12)c1csc(N)n1 | 0.25 µg/mL (≈ 0.518 µM) | 0.06 µg/mL (≈ 0.124 µM) | 0.03 µg/mL (≈ 0.0622 µM) | 4 µg/mL (≈ 8.29 µM) | 0.5 µg/mL (≈ 1.04 µM) | 0.03 µg/mL (≈ 0.0622 µM) | 82.3% | 0.5 µg/mL (≈ 1.04 µM) | 0.03 µg/mL (≈ 0.0622 µM) | 0.03 µg/mL (≈ 0.0622 µM) | 8 µg/mL (≈ 16.6 µM) | 1 µg/mL (≈ 2.07 µM) | 128 µg/mL (≈ 265 µM) | 2 µg/mL (≈ 4.14 µM) | – | – | – | 0.5 µg/mL (≈ 1.04 µM) | 0.125 µg/mL (≈ 0.259 µM) | half-life [20]: 20.1 min
6 | CO/N=C(\C(=O)N[C@@H]1C(=O)N2C(C(=O)[O-])=C([n+]3ccc(C)c(C)c3)CC[C@H]12)c1csc(N)n1 | 0.125 µg/mL (≈ 0.266 µM) | 0.06 µg/mL (≈ 0.128 µM) | 0.06 µg/mL (≈ 0.128 µM) | 4 µg/mL (≈ 8.5 µM) | 0.06 µg/mL (≈ 0.128 µM) | 0.015 µg/mL (≈ 0.0319 µM) | – | 0.25 µg/mL (≈ 0.531 µM) | 0.03 µg/mL (≈ 0.0638 µM) | 0.03 µg/mL (≈ 0.0638 µM) | 4 µg/mL (≈ 8.5 µM) | 0.25 µg/mL (≈ 0.531 µM) | 128 µg/mL (≈ 272 µM) | 2 µg/mL (≈ 4.25 µM) | 30 mm | 30 mm | 31 mm | 0.06 µg/mL (≈ 0.128 µM) | 0.125 µg/mL (≈ 0.266 µM) | –
7 | CO/N=C(\C(=O)N[C@@H]1C(=O)N2C(C(=O)[O-])=C([n+]3cccc4c3CCCC4)CC[C@H]12)c1csc(N)n1 | 1 µg/mL (≈ 2.01 µM) | 0.125 µg/mL (≈ 0.252 µM) | 0.125 µg/mL (≈ 0.252 µM) | 8 µg/mL (≈ 16.1 µM) | 1 µg/mL (≈ 2.01 µM) | 0.06 µg/mL (≈ 0.121 µM) | – | 0.5 µg/mL (≈ 1.01 µM) | 0.125 µg/mL (≈ 0.252 µM) | 0.06 µg/mL (≈ 0.121 µM) | 16 µg/mL (≈ 32.2 µM) | 2 µg/mL (≈ 4.03 µM) | 128 µg/mL (≈ 258 µM) | 2 µg/mL (≈ 4.03 µM) | – | – | – | 4 µg/mL (≈ 8.06 µM) | 0.25 µg/mL (≈ 0.503 µM) | –
8 | CO/N=C(\C(=O)N[C@@H]1C(=O)N2C(C(=O)[O-])=C(C[n+]3ccccc3)CS[C@H]12)c1csc(N)n1 | – | – | – | – | – | – | – | – | – | – | – | – | – | – | 30 mm | 30 mm | 30 mm | – | – | –
9 | CO/N=C(\C(=O)N[C@@H]1C(=O)N2C(C(=O)[O-])=C([n+]3ccc4c(c3)ncn4C)CC[C@H]12)c1csc(N)n1 | 0.5 µg/mL (≈ 1.01 µM) | 0.06 µg/mL (≈ 0.121 µM) | 0.06 µg/mL (≈ 0.121 µM) | 8 µg/mL (≈ 16.1 µM) | 0.5 µg/mL (≈ 1.01 µM) | 0.06 µg/mL (≈ 0.121 µM) | – | 0.5 µg/mL (≈ 1.01 µM) | 0.06 µg/mL (≈ 0.121 µM) | 0.06 µg/mL (≈ 0.121 µM) | 4 µg/mL (≈ 8.06 µM) | 1 µg/mL (≈ 2.01 µM) | 128 µg/mL (≈ 258 µM) | 4 µg/mL (≈ 8.06 µM) | – | – | – | 0.25 µg/mL (≈ 0.504 µM) | 0.125 µg/mL (≈ 0.252 µM) | –
10 | Cc1cc[n+](C2=C(C(=O)[O-])N3C(=O)[C@@H](NC(=O)/C(=N\OCc4ccccc4)c4csc(N)n4)[C@H]3CC2)cc1C | 2 µg/mL (≈ 3.66 µM) | 2 µg/mL (≈ 3.66 µM) | 0.06 µg/mL (≈ 0.11 µM) | 2 µg/mL (≈ 3.66 µM) | 1 µg/mL (≈ 1.83 µM) | 0.015 µg/mL (≈ 0.0274 µM) | – | 0.125 µg/mL (≈ 0.229 µM) | 1 µg/mL (≈ 1.83 µM) | 0.03 µg/mL (≈ 0.0549 µM) | 128 µg/mL (≈ 234 µM) | 8 µg/mL (≈ 14.6 µM) | 128 µg/mL (≈ 234 µM) | 1 µg/mL (≈ 1.83 µM) | – | – | – | 8 µg/mL (≈ 14.6 µM) | 4 µg/mL (≈ 7.32 µM) | –
